The text below walks through data of PubChem BioAssay AID624177 (Southern Research Specialized Biocontainment Screening …, 2012).

Calls of active or inactive are those of the source.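 Rule for the calls: active = inhibition of 30% or more at any tested concentration; inactive = the rest.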

The first test addresses M18 aspartyl aminopeptidase (Plasmodium falciparum). As to the kind of experiment: inhibition of P. falciparum M18 aminopeptidase – biochemical, QFRET fluorogenic substrate, set 2, dose response (AID 624177). The note with it: recombinant PfM18AAP, H-Glu-NHMec fluorogenic substrate cleavage. In a few lines:
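Test system: recombinant PFM18AAP enzyme; quantity: enzyme at 5 µg/mL final; times: 90 min reaction, room temperature; replication: triplicate; controls: no-enzyme background control; medium: pH 7.5 Tris, 2 mM CoCl2, 2% DMSO; compound dosing: 10 concentrations, 1:2 steps, 100–0.2 µM; reagent: fluorogenic H-Glu-NHMec peptide substrate at 0.1 mM final; signal: fluorescence at 370/460 nm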
Usually IC50 stands for the midpoint of a concentration-inhibition curve. As for `Oc1ccc(CCNc2ccnc3c(F)cccc23)cc1O`, the IC50 was 9.8 µM.

`Oc1ccc(C2CCN(c3ccnc4ccccc34)CC2)cc1O`: the IC50 was 4.6 µM. Still for that read-out and setting: with `Cc1cccc2c(NCCc3ccc(O)c(O)c3)ccnc12` the figure was 14.5 µM; with `CC(C)(CNc1ccnc2ccccc12)c1ccc(O)c(O)c1`, 47.6 µM. As to `CN(CCCc1ccc(O)c(O)c1)c1c2ccccc2nc2ccccc12`, the IC50 was 40.1 µM.

Take `CN(CCc1ccc(O)c(O)c1)c1ncnc2ccccc12`: the IC50 is 7.69 µM.

Regarding `Oc1cccc(CCNc2ccnc3ccccc23)c1O`, the concentration for half-maximal inhibition (IC50) is 16.5 µM. Turning to `Oc1ccc(C2CCN(c3ccnc4ccccc34)C2)cc1O` (centres undefined), the IC50 is 6.55 µM. The same measure, in the same setting: with `Cc1cc(N(C)CCc2ccc(O)c(O)c2)c2ccccc2n1` the figure was 11.9 µM; with `Cc1cccc2c(N(C)CCc3ccc(O)c(O)c3)ccnc12`, 11.9 µM; with `Oc1ccc(CCNc2ccnc3cc(Cl)ccc23)cc1O`, 14.8 µM. The same measure, in the same setting: with `Oc1ccc(CCCNc2c3c(nc4ccccc24)CCCC3)cc1O` the figure was 10.8 µM; with `CCN(CCc1ccc(O)c(O)c1)c1c2ccccc2nc2ccccc12`, 16.9 µM; with `CC(Cc1ccc(O)c(O)c1)Nc1ccnc2ccccc12` (centres undefined), 16.6 µM. The same measure, in the same setting: next, `CN(CCCc1ccc(O)c(O)c1)c1ccnc2ccccc12`: 10.3 µM. As to `CN(CCc1ccc(O)c(O)c1)c1ccnc2cc(Cl)ccc12`, the concentration for half-maximal inhibition (IC50) was 8.46 µM. In the case of `Oc1ccc(C2CCCN(c3ccnc4ccccc34)C2)cc1O` (centres undefined), the IC50 was 7.32 µM.

For the compound `CN(CCc1ccc(O)c(O)c1)c1c2ccccc2nc2ccccc12`, the half-maximal inhibitory concentration (IC50) is 30 µM. On the same count and under the same terms, with `CN(CCc1ccc(O)c(O)c1)c1ccnc2c(F)cccc12` the figure was 8.76 µM.

Still in this test, the particulars now being: recombinant PfM18AAP, H-Glu-NHMec fluorogenic substrate cleavage; at 100 µM (top of the series).
`COc1cc(Br)c(CCNc2c3ccccc3nc3ccccc23)cc1OC`: the inhibition result is “inactive”.

As for `COc1ccc(CCN(C)c2cc(C)nc3ccccc23)cc1OC`, the inhibition result is “inactive”. The same measure, in the same setting: next, `CCOc1ccc2nccc(N(C)CCc3ccc(OC)c(OC)c3)c2c1`: “inactive”. Still for that read-out and setting: next, `COc1ccc(C2CCN(c3ccnc4ccccc34)C2)cc1OC` (centres undefined): “inactive”. On the same count and under the same terms, next, `Nc1c2ccccc2nc2ccccc12`: “inactive”; `COc1ccc(CCN(C)c2c3ccccc3nc3ccccc23)cc1OC`: “inactive”.

Regarding `COc1ccc(C2CCN(c3ccnc4ccccc34)CC2)cc1OC`, the inhibition result is “inactive”. On the same count and under the same terms, with `COc1cc(Br)c(CCNc2ccnc3ccccc23)cc1OC` the entry was “inactive”. The same measure, in the same setting: next, `Clc1c2c(nc3ccccc13)CCCC2`: “inactive”. The same measure, in the same setting: next, `COc1ccc(CCN(C)c2ccnc3c(C)cccc23)cc1OC`: “inactive”.

Regarding `CCN(CCc1ccc(OC)c(OC)c1)c1c2ccccc2nc2ccccc12`, the inhibition result was “inactive”. The same measure, in the same setting: with `COc1ccc(CCNc2ccnc3c(F)cccc23)cc1OC` the entry was “inactive”. On the same count and under the same terms, with `COc1ccc(CCN(C)c2ccnc3cc(Cl)ccc23)cc1OC` the entry was “inactive”; with `COc1ccc(CCN(C)c2ncnc3ccccc23)cc1OC`, “inactive”. As to `COc1ccc(CCNc2ncnc3ccccc23)cc1OC`, the inhibition entry was “inactive”. The same measure, in the same setting: next, `CCOc1ccc2nccc(NCCc3ccc(OC)c(OC)c3)c2c1`: “inactive”. Same read-out and setting: with `COc1ccc(CCN(C)c2ccnc3c(F)cccc23)cc1OC` the entry was “inactive”; with `COc1ccc(CCNc2ccnc3c(C)cccc23)cc1OC`, “inactive”. Still for that read-out and setting: with `COc1ccc(CCCN(C)c2c3ccccc3nc3ccccc23)cc1OC` the entry was “inactive”; with `COc1ccc(CCNc2c3c(nc4ccc(C)cc24)CCCC3)cc1OC`, “inactive”. As for `COc1ccc(CCNC(=O)c2cc(C)ccc2N)cc1OC`, the inhibition result is “inactive”. Still for that read-out and setting: with `COc1cc(Br)c(CCNc2c3c(nc4ccccc24)CCCC3)cc1OC` the entry was “inactive”; with `COc1ccc(CCNc2cc(C)nc3ccccc23)cc1OC`, “inactive”.

Turning to `COc1ccc(CCCNc2c3c(nc4ccccc24)CCCC3)cc1OC`, the inhibition entry is “inactive”. Take `COc1ccc(CCNc2ccnc3cc(Cl)ccc23)cc1OC`: the inhibition entry is “inactive”.
